Experiments:
[1] = system: Candida albicans; experiment: Antifungal activity agaisnt Candida albicans ATCC 10231 by agar diffusion method
[2] = system: Bacillus subtilis; experiment: Antibacterial activity agaisnt Bacillus subtilis MTCC 1456 by agar diffusion method; type: functional
In short: (§1)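 Mueller Hinton agar (pH 7.4) was seeded with 24-h cultures adjusted to 0.5 McFarland. Compounds were prepared as 10 mg/ml stocks in DMF and added to 6 mm wells. DMF served as the negative control. Plates were incubated at 35 °C for 24 h, and the diameter of the growth inhibition zone was read in mm with a caliper.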

[3] = system: Rattus norvegicus; experiment: Antiulcerogenic activity against acetic acid-induced ulcerative colitis in albino rat assessed as ratio of wet weight and length at 12.5 mmol/kg, po; type: functional
In short: (§2)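 Male albino rats (190–200 g, n = 5 per group) received drug in DMSO by orogastric cannula daily for 5 days, with the last dose 2 h before colitis. After a 36 h fast and under ether, 4% acetic acid (5 ml/kg) was instilled 8 cm intrarectally. At 24 h, the distal 8 cm colon was scored for wet weight/length, ulcer area (1 mm² grid count), and ulcer index (lesion score 0–4 plus area).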

[4] = Toxicity in po dosed albino rat; type: organism-based; settings: in vivo
[5] = system: Staphylococcus aureus; experiment: Antibacterial activity agaisnt Staphylococcus aureus MTCC 3160 by agar diffusion method; type: functional
In short: as §1

[6] = system: Rattus norvegicus; experiment: Antiulcerogenic activity against acetic acid-induced ulcerative colitis in albino rat assessed as ulcer area at 12.5 mmol/kg, po; type: functional
In short: as §2

[7] = system: Rattus norvegicus; experiment: Antiulcerogenic activity against acetic acid-induced ulcerative colitis in albino rat assessed as ulcer index at 12.5 mmol/kg, po; type: functional
In short: as §2

[8] = system: Escherichia coli; experiment: Antibacterial activity agaisnt Escherichia coli MTCC 8739 by agar diffusion method; type: functional
In short: as §1

Row | Structure (SMILES) | diameter of the inhibition zone (DIZ) [1] [mm] | diameter of the inhibition zone (DIZ) [2] [mm] | Ratio [3] | LD50 [4] [mg/kg] | diameter of the inhibition zone (DIZ) [5] [mm] | ulcer area [6] [cm2] | Activity [7] [no unit] | diameter of the inhibition zone (DIZ) [8] [mm]
1 | COc1c(C(=O)O)c(O)cc2occc12 | 8 |  |  |  |  |  |  | 
2 | COc1c(C(=O)O)c(O)c(N)c2occc12 | 8 | 8 | 90 | 396 | 8 | 3.3 | 5.5 | 10
3 | COc1c(C(=O)O)c(O)c(S(=O)(=O)Cl)c2occc12 | 20 | 8 | 112 | 390 | 8 | 4.7 | 8.1 | 8
4 | COc1c(C(=O)O)c(O)c(S(N)(=O)=O)c2occc12 | 14 | 8 | 103.4 | 400 | 8 | 4.4 | 7.4 | 8
5 | COc1c(C(=O)O)c(O)c(/N=N/c2ccccc2)c2occc12 | 18 | 10 | 84.5 | 410 | 8 | 2.6 | 4.8 | 10
6 | COc1c(C(=O)O)c(O)c(/N=N/c2ccc(S(=O)(=O)Nc3ccccn3)cc2)c2occc12 | 22 | 12 | 95.2 | 410 | 10 | 3.9 | 6.7 | 12
7 | COc1c(C(=O)O)c(O)c(NS(=O)(=O)c2ccccc2)c2occc12 | 10 | 10 | 99.1 | 400 |  | 4.4 | 7.4 | 
8 | COc1c(C(=O)O)c(O)c(NS(=O)(=O)c2ccc(C)cc2)c2occc12 | 15 | 10 | 98.6 | 400 |  | 4.3 | 7.6 | 
9 | COc1c(C(=O)O)c(O)c(NS(=O)(=O)c2ccc(Cl)cc2)c2occc12 | 8 | 12 | 86.4 | 390 |  | 2.6 | 4.6 | 
10 | COc1c(C(=O)O)c(O)c(S(=O)(=O)Nc2ccccc2)c2occc12 | 15 | 12 | 119.9 | 396 |  | 5.1 | 8.5 | 
11 | COc1c(C(=O)O)c(O)c(S(=O)(=O)Nc2ccc(C)cc2)c2occc12 | 10 |  | 111 | 396 | 8 | 4.7 | 8.1 | 12
12 | COc1c(C(=O)O)c(O)c(S(=O)(=O)Nc2ccc(Cl)cc2)c2occc12 | 12 |  | 112 | 410 |  | 4.8 | 8.2 | 12
13 | COc1c(C(=O)O)c(O)c(S(=O)(=O)Nc2ccc(Cl)cc2Cl)c2occc12 | 8 |  | 110 | 410 |  | 4.8 | 8.2 | 
14 | COc1ccc(NS(=O)(=O)c2c(O)c(C(=O)O)c(OC)c3ccoc23)cc1 | 8 | 10 | 120.1 | 396 |  | 5.1 | 8.7 | 
15 | C[C@@H]1[C@H](O)[C@@H](C)/C=C/C=C/C=C/C=C/C=C/C=C/C=C/[C@H](O[C@@H]2O[C@H](C)[C@@H](O)[C@H](N)[C@@H]2O)C[C@@H]2O[C@](O)(C[C@@H](O)C[C@@H](O)[C@H](O)CC[C@@H](O)C[C@@H](O)CC(=O)O[C@H]1C)C[C@H](O)[C@H]2C(=O)O [AMPHOTERICIN B] | 20 |  |  |  |  |  |  | 
16 | O=C(O)c1cc(/N=N/c2ccc(S(=O)(=O)Nc3ccccn3)cc2)ccc1O [SULFASALAZINE] | 7 | 25 | 79 |  | 30 | 2.1 | 3.7 | 8
